For 24 molecules, inhibition results are on record in PubChem BioAssay AID624466 (The Scripps Research Institute Molecular Screening Center, 2012).

The whole screen tested about 360,000 compounds, of which about 5,400 (1.5%) were called active. The entries come from a sample that favours actives as a whole. A number with no mark means an inactive call.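 Rule for the calls: active = inhibition above a per-plate cutoff, the mean inhibition of test compounds on that plate plus 3 SD (cut at about 49% in these data); inactive = the rest.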

Sequence of Trace amine-associated receptor 1 (Homo sapiens) (Q96RJ0 whole entry, looked up): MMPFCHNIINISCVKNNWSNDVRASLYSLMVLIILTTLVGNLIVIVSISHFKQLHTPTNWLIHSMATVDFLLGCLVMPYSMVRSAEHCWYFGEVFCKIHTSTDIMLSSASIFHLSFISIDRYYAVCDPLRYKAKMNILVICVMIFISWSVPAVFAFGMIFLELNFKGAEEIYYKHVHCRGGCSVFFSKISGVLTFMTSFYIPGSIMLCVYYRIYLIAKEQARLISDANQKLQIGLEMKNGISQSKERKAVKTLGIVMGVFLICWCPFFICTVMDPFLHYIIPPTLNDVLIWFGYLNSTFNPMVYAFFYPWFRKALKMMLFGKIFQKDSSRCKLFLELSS

This assay has as its target Trace amine-associated receptor 1 (Homo sapiens) (UniProt Q96RJ0). The assay is described as follows: blockers of beta-PEA-driven TAAR1 calcium signal – Fluo-8 calcium fluorescence, CHO RD-HGA16 cells, primary screen (AID 624466).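 Note: 0% = DMSO plus EC80 beta-PEA response and 100% = DMSO alone without agonist.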 As to conditions: CHO RD-HGA16 TAAR1, Fluo-8 calcium fluorescence, antagonist; at 3 µM; stronger effect = higher value. The essentials:
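Material: CHO RD-HGA16 cells bearing hTAAR1; compound dosing: one-point dosing, 3 µM nominal final; schedule: dye loading 75 min at 37 °C, then 30 min room temperature; measured by: calcium fluorescence with Fluo-8; control set: vehicle and agonist controls; replication: n of 1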
As a reminder, the inhibition is the relative decrease from the control value, in per cent. Turning to `CCCCCCCCN1C(=O)[C@@H](CC(=O)NCCCC)C[C@@]2(C(=O)OC)C1=C[C@H](C(C)(C)C)O[C@@H]2C`, the inhibition is -28.5%.

As for `CCc1ccccc1OCC(=O)Nc1ccc(C)c(S(=O)(=O)N2CCCCCC2)c1`, the inhibition was 53.6% (active).

As for `COc1ccc(CNC(=O)CN2C(=O)c3ccccc3S2(=O)=O)cc1`, the inhibition was 17.9%.

Regarding `C/C=N/N(c1ccccc1)c1ccccc1`, the inhibition is -13.2%.

Turning to `O=C(CN1CCCSc2ccccc21)N1CCN(S(=O)(=O)c2cccc(F)c2)CC1`, the inhibition is 49.7% (active).

Consider `COc1ccc(NC(=O)CN(C)C(=O)c2cc(C)oc2C)cc1`, for which the inhibition was -28%.

For `O=C(Nc1ccc(CSc2ccccc2)cc1)c1ccc(CN2CCOCC2)cc1`, the inhibition is 29.6%.

As to `CCOC(=O)c1cc2cc(OC)ccc2n1C1CCN(C)CC1`, the inhibition is -4.73%.

For the molecule `COc1ccc(-c2[nH]ncc2CN(C)Cc2cccnc2)c(F)c1`, the inhibition is -6.76%.

For `CCCCCn1nnnc1-c1nc2cc3ccccc3cc2[nH]c1=O`, the inhibition is 21.1%.

On to `CCCCn1nnnc1C(c1ccccc1)N1CCN(c2ccccc2OC)CC1` (centres undefined), for which the inhibition was 12.1%.

For `O=C(NCCCn1ccnc1)c1cc2c(s1)CCCC2`, the inhibition was -26.6%.

Take `COc1cc(/C=N\NC(=O)c2nonc2N)c(OC)cc1Br`: the inhibition was -10.8%.

As to `Cc1cc(OCC(=O)NC2CCN(C)CC2)ccc1[N+](=O)[O-]`, the inhibition was -21.6%.

On to `CCOc1ncccc1C(=O)OCC(=O)c1c[nH]c2ccccc12`, for which the inhibition was 42%.

For `CCOc1ccc(N(C)S(=O)(=O)c2cnc[nH]2)cc1`, the inhibition was -13.2%.

Turning to `COc1ccc(NC(=O)c2oc3ccc(S(=O)(=O)N4CCOCC4)cc3c2C)cc1`, the inhibition was 57.4% (active).

In the case of `COc1ccc(C2CC(=O)Oc3ccc(C(C)(C)C)cc32)cc1` (centres undefined), the inhibition was 52.5% (active).

On to `COc1cc(OC)c2c(c1)OC(=O)CC2c1cc(OC)c(OC)c(OC)c1` (centres undefined), for which the inhibition is -6.82%.

Take `CN(Cc1ccccc1)C(=O)[C@@H]1CCCN1C(=O)[C@@H]1CCCN1C(=O)c1c(F)cccc1F`: the inhibition is -1.21%.

For the molecule `Nc1nonc1-n1nnc(C(=O)N/N=C/C2CCCCC2)c1-c1ccccc1`, the inhibition was -20.6%.

On to `O=C(NCc1ccccn1)[C@@H]1CCCN1C(=O)[C@@H]1CCCN1C(=O)c1ccccc1`, for which the inhibition was -3.32%.

As to `CSc1ncccc1C(=O)N1CCCC(Nc2ccc(F)c(F)c2)C1` (centres undefined), the inhibition is 4.84%.

For `O=C(Nc1ccc(Cl)cc1)c1cccc(OC(=S)N2CCOCC2)c1`, the inhibition was -20.4%.
